A short description of test [1]: Antioxidant activity assessed as inhibition of ABTS free radical generation at 17 uM after 20 mins by UV spectrophotometric analysis relative to control. The class given is functional. An outline of the steps:
(§1)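 ABTS radical cation formed by mixing ABTS diammonium salt (96 mg) and potassium persulfate (33 mg) in 25 mL 0.1 M phosphate buffer pH 7.0, then left in the dark at room temperature for 16 h before use. Samples made fresh as 2 mM stocks in methanol/phosphate buffer 1:1 and assayed in triplicate. Absorbance read at 734 nm; %I = (A_blank − A_sample)/A_blank.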

A short description of test [2]: Antioxidant activity assessed as inhibition of ABTS free radical generation after 20 mins by UV spectrophotometric analysis relative to control. It is filed as functional. Summed up: as §1
The nature of test [3]: Antioxidant activity assessed as inhibition of ABTS free radical generation at 33 uM after 20 mins by UV spectrophotometric analysis relative to control. It is filed as functional. An outline of the steps:
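ABTS radical cation was generated from ABTS diammonium salt and potassium persulfate in 0.1 M phosphate buffer, pH 7.0, and left in the dark at room temperature for 16 h before use. Sample stocks (2 mM) were freshly prepared in methanol/phosphate buffer 1:1 and tested in triplicate. Absorbance was read at 734 nm, with inhibition calculated as %I = (A_blank − A_sample)/A_blank.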

Test [4] addresses Glutamate receptor ionotropic, NMDA 2B (Rattus norvegicus, UniProt Q00960). Briefly: Displacement of [3H]-ifenprodil from Wistar rat cerebral cortex GluN2B after 120 mins. It is filed as tissue-based. Summed up: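 Membranes from cerebral cortices of male Wistar-derived rats (175 g) prepared in Tris–HCl pH 7.4. A 5 mg aliquot was incubated with 2 nM [3H]ifenprodil plus 5 μM GBR-12909, which blocks non-polyamine-sensitive sites, for 120 min at 4 °C. Nonspecific binding defined with 10 μM ifenprodil. Membranes filtered, washed and counted. Three test concentrations run in duplicate.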
Background: Displacement assays read how much labelled ligand stays bound in the presence of the test substance.

Molecules are shown by their SMILES. Calls of active or inactive are those of the source. The calls are words filed in the database; no cut-off is given here.

A word on the inhibition: it is the drop in the measured response relative to a control, in per cent. As a reminder, the IC50 is the concentration at which inhibition is half-maximal.

Sequence of Glutamate receptor ionotropic, NMDA 2B (Q00960 whole entry): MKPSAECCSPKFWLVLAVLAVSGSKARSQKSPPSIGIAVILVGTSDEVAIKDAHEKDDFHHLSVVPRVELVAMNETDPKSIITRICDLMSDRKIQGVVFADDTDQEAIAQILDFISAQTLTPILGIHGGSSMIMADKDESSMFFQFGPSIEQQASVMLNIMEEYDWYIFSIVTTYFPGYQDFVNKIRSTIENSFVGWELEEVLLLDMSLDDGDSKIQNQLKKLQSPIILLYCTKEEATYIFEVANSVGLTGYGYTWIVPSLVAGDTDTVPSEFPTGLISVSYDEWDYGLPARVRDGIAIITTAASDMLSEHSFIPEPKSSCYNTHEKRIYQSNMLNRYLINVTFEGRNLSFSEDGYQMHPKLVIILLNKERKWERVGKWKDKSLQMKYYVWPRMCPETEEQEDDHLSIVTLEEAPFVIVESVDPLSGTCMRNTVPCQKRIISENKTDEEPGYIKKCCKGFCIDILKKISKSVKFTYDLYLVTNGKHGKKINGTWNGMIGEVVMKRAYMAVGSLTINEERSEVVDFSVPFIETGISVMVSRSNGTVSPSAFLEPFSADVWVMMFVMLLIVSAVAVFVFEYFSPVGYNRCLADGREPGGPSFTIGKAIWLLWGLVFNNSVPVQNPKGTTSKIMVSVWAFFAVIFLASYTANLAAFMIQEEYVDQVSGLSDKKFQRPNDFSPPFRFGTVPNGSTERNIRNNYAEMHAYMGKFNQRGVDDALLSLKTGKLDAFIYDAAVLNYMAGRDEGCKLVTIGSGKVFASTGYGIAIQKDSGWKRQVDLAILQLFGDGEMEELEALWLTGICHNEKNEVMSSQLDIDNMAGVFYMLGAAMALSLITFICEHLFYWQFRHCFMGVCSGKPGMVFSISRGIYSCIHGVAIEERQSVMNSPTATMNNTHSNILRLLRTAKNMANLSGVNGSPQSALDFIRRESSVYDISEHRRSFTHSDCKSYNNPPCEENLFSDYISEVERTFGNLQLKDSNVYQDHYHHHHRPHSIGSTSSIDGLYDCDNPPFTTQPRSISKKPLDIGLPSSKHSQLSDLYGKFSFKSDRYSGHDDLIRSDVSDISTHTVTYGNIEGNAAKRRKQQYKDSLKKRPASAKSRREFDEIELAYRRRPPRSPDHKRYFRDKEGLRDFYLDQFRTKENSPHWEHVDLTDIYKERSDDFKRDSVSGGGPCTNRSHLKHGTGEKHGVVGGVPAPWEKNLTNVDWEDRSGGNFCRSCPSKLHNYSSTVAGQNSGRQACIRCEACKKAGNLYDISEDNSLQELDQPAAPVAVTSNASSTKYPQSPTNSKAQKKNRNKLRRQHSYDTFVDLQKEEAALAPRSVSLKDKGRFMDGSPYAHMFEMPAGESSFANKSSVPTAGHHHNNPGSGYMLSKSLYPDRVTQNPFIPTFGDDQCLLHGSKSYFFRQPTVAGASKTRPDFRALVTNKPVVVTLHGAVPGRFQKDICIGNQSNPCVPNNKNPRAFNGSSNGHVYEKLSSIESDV

In the case of `O=C(O)/C=C/c1ccc(O)c(O)c1`, in test [1], the inhibition stood at 71.5%.

For the molecule `O=C(CN1CCC(Cc2ccccc2)CC1)c1c[nH]c2ccc(O)cc12`, the inhibition in test [1] is more than 92.1%; in test [2], “Dose-dependent effect”.

As for `c1ccc2[nH]ccc2c1`, the inhibition entry in test [1] is “inactive”. Further, in test [3], the inhibition was determined as 25%.

Consider `O=C(CN1CCC(Cc2ccccc2)CC1)c1c[nH]c2cc(O)ccc12`, for which the inhibition in test [1] was more than 93.9%; in test [2], “Dose-dependent effect”.

As for `O=C(NC1CCN(CC(=O)c2c[nH]c3ccc(O)cc23)CC1)c1ccc(O)c(O)c1`, the inhibition in test [1] was more than 94.1%; in test [2], “Dose-dependent effect”. The IC50 in test [4] was 660 nM.

As to `COc1ccc2[nH]ccc2c1`, the inhibition entry in test [1] is “inactive”. Further, the inhibition in test [3] is 47.6%.

For the molecule `O=C(C(=O)N1CCC(Cc2ccccc2)CC1)c1c[nH]c2cc(O)ccc12`, the results for the inhibition in test [1] and in test [2] were 70.7% and “Dose-dependent effect”, respectively.

As for `O=C(C(=O)N1CCC(Cc2ccccc2)CC1)c1c[nH]c2ccc(O)cc12`, the inhibition in test [1] was 80.1%; in test [2] it was “Dose-dependent effect”.

Turning to `O=C(O)c1cc(O)c(O)c(O)c1`, in test [1], the inhibition is more than 94.1%.

For the origin of these results see ChEMBL document CHEMBL2412984, “Indole derivatives as dual-effective agents for the treatment of neurodegenerative diseases: synthesis, biological evaluation, and molecular modeling studies” (Bioorg Med Chem, 2013).
